Assay outcomes: PubChem, several laboratories
PolyA inh: inhibitors of polyadenylation in S. cerevisiae; hit rate 0.02% among 300,000; S. cerevisiae SKY197-pL101 polyadenylation reporter, beta-gal luminescence; efflux-impaired pdr1/pdr3 knockout yeast; score 100 = 6 SD above DMSO; activity score, % at 12 µM; AID 1875;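 active means lowest replicate activity score at least 50, where 100 means six control SD above control mean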;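 further: yeast exposed to compound for 9 h at 30 °C; higher score means more reporter readthrough which indicates perturbed polyadenylation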
IMP-1 inhibitor: inhibitors of Pseudomonas aeruginosa IMP-1 metallo-beta-lactamase; purified IMP-1, nitrocefin hydrolysis, epi-absorbance fluorescence; hit rate 0.45% among 290,000; inhibition, % at 5.6 µM; AID 1556;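 active means inhibition above the mean plus 3 SD of all compounds in the same screening run, cut at about 4.5% in these data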;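 further: 0% = IMP-1 with DMSO and 100% = DMSO wells lacking enzyme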
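System: Purified IMP-1 | Read-out basis: Percent enzyme inhibition | Controls: IMP-1 with DMSO as 0%, enzyme-free DMSO as 100% | Replicates: One well per compound | Doses: 5.6 µM nominal single concentration | Detection: Epi-absorbance fluorescence, 480 nm excitation, 530 nm emission | Incubation: 25 °C, 15 min preincubation, 25 min reaction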
Neddylation inh: inhibitors of human cullin neddylation. P61081+Q13564. TR-FRET cullin neddylation, biochemical. calls only at 25 µM. hit rate 0.58% among 360,000. AID 651699; in the data active means inhibition above about 36%
Target sequence (P61081 whole entry, looked up): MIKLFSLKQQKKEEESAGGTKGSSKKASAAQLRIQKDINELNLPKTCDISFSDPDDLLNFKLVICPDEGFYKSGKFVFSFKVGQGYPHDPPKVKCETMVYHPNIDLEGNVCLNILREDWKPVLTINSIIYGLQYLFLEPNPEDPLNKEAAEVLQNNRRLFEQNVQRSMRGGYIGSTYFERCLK
Target sequence (Q13564 whole entry, looked up): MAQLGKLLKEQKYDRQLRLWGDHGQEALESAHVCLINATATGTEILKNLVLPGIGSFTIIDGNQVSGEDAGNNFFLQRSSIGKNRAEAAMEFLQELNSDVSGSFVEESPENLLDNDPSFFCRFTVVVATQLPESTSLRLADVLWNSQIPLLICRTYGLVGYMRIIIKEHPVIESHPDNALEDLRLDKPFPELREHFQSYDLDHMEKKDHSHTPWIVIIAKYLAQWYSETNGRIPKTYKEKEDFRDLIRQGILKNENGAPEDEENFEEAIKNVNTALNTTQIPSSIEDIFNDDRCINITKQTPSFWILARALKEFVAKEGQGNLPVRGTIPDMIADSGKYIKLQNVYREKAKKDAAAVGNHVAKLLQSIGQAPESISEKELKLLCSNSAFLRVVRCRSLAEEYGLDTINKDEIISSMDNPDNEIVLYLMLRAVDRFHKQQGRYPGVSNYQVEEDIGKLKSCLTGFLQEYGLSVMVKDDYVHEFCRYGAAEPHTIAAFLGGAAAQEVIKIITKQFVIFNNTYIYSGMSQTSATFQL
procasp3 activ: activates human procaspase-3; hit rate 0.11% among 330,000; activation, % at 8.5 µM; recombinant procaspase-3 D3A, Ac-DEVD-pNA absorbance 405 nm;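 active means activation above the mean of all tested compounds plus 3 SD, cut at about 21% in these data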;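 further: 0% = DMSO alone and 100% = DMSO wells spiked with extra 5 µM PC-3 D3A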
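System: Procaspase-3 D3A mutant. Medium: Zinc-free 300 mM NaCl, 50 mM HEPES, 0.01% Triton X-100. Schedule: 1 h preincubation plus 2 h reaction at 25 °C. Measured by: 405 nm absorbance of p-nitroaniline, reads at 0 and 120 min. Read-out: percent activation relative to control range.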
VIM-2 inh: blocks Pseudomonas aeruginosa VIM-2 metallo-beta-lactamase; AID 1527; hit rate 0.89% among 290,000; purified VIM-2, nitrocefin hydrolysis, epi-absorbance fluorescence; inhibition, % at 5.6 µM;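 active means inhibition above the mean of all tested compounds plus 3 SD, cutoff set per screening run, cut at about 7.5% in these data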;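 further: red hydrolysis product quenches plate fluorescence so inhibitors raise well fluorescence; 0% = enzyme with DMSO and 100% = DMSO without enzyme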
proCasp7 act: counter-screen: procaspase-7 (human) activation; hit rate 0.093% among 330,000; activation, % at 8.5 µM; P55210; recombinant procaspase-7, Ac-DEVD-pNA absorbance 405 nm; D23A/D198A/D206A triple mutant, cannot self-cleave; scale: DMSO 0, 5 µM enzyme 100;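 active means percent activation above the screen-wide mean plus 3 SD, cut at about 25% in these data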
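Assay system – Uncleavable procaspase-7 mutant enzyme · Quantity – 2 µM procaspase-7 mutant as dispensed · Times – 1 h preincubation, 2 h reaction · Dosing – single nominal 8.5 µM compound dose, 0.8% DMSO final · Buffer or medium – Zinc-free 50 mM HEPES buffer, pH 7.4, with NaCl and Triton X-100 · Detection – Epi-absorbance of released pNA at 405 nm, two timepoints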
The depositor's hits bear a star; i = inactive; . = not tested or not shown; + = active, no number. Shown are actives, neighbours in structure and some others; about 1.7% of the full set was active somewhere.

SMILES	PolyA inh	IMP-1 inhibitor	Neddylation inh	procasp3 activ	VIM-2 inh	proCasp7 act
COc1ccc(-c2n[nH]c(=S)n2-c2cc(OC)ccc2OC)cc1	-16	-3	i	3	1	-16
O=C(COC(=O)CCN1C(=O)/C(=C\C=C\c2ccccc2)SC1=S)Nc1ccc(Br)cc1	-27	5.5*	i	-13	-3	-14
COc1cc(OC)c(C(=O)NCCCn2ccnc2)cc1OC	7	-4	i	8	0	-4
FC(F)(F)c1cccc(Nc2cc(-c3ccccc3)nc3ncnn23)c1	9	-3	i	1	-3	9
C=CCNc1nc2cc(-c3ccc(C(=O)N4CCOCC4)cc3)sc2c(=O)n1C	.	.	i	.	.	.
COc1ccc(C(CC(=O)O)NC(=O)C(c2ccccc2)c2ccccc2)cc1 (stereo unspecified)	24	-1	i	6	-1	7
CCCn1c(SCC(=O)Nc2nnc(C)s2)nnc1C1CC1	14	-2	i	-8	7.8*	-8
COc1cccc2c1C(=O)c1c(O)c3c(c(O)c1C2=O)C[C@@](O)(C(C)=O)C[C@@H]3O[C@H]1C[C@H](N)[C@H](O)[C@H](C)O1	.	2	i	.	19*	.
CCc1ccc(N=C2NC(=O)/C(=C/c3cc(OC)c(O)c(OC)c3)S2)cc1	91*	-3	i	.	-1	.
O=C(COC(=O)CSc1ccc2ccccc2c1)Nc1ccccc1OC(F)F	-5	-4	i	4	-3	-7
O=C(N/N=C/c1sc(=O)n(Cc2ccc(Br)cc2)c1Cl)c1ccco1	-9	24*	i	0	2	-5
CCOc1ccc(OCC)c(NC(=O)C2CCN(S(=O)(=O)c3cccc4nonc34)CC2)c1	-11	-3	i	-3	-4	-5
O=C(O)c1cc([N+](=O)[O-])cc2c1C=Cc1ccccc1O2	6	2	i	2	-3	-2
Cc1ccc(-n2nc3c(N4CCC(C(=O)NCc5cccc(F)c5)CC4)nnc(C)c3c2C)cc1	-10	-1	+	2	1	3
Cc1nn(-c2ccccc2)c2c1c(C)c(CCC(=O)N1CCOCC1)c(=O)n2C	14	-2	.	-2	10*	13
O=c1c2cc(Cl)ccc2oc2nc3n(c(=O)c12)CCCS3	26	1	i	1	9.7*	1
Cc1ccc(-c2nn(CC(=O)O)c(=O)c3ccccc23)cc1	-20	1	i	-1	-2	4
O=C1CCN(S(=O)(=O)c2ccccc2)N1	6	0	i	-8	9.7*	-18
COc1cccc(-c2ccc3c(N)c(C(=O)NC4CC4)sc3n2)c1	-28	-3	+	-18	-3	-19
Cc1ccccc1NC1=C(Cl)C(=O)OC1OC(=O)c1ccco1 (stereo unspecified)	-3	-3	i	-4	-6	-14
O=C(COc1ccc2ccc(=O)oc2c1)NCCCn1ccnc1	2	-1	i	3	1	6
O=C1C2C(c3ccccc3)C=CC(c3ccccc3)C2C(=O)N1c1cccnc1 (stereo unspecified)	1	6.2*	i	5	1	3
C/C(=N\NC(=O)c1ccc(NS(=O)(=O)c2cccs2)cc1)c1ccccc1	-4	-2	i	-3	-3	4
Cc1cc(C)nc(-n2nc(C)cc2NC(=O)CN2CCC(C)CC2)n1	-11	-1	i	3	9.0*	-1
CN(C)C(CNC(=O)c1ccc2[nH]c(=O)c(=O)[nH]c2c1)c1ccco1 (stereo unspecified)	.	.	+	5	.	-15
CCCN(CC(=O)Nc1ccccc1C)C(=O)C1CC(=O)N(c2ccccc2OCC)C1 (stereo unspecified)	.	.	i	.	.	.
CC(OC(=O)C1CC(=O)N(Cc2ccco2)C1)C(=O)Nc1cccc(C#N)c1 (stereo unspecified)	.	.	i	.	.	.
CCOC(=O)c1ccccc1N/C=C/C(=O)c1ccccc1	-21	1	i	1	4	-2
COc1cc(NC(=O)CN2C(=O)C(=O)N(C3CCCC3)C2=O)cc(OC)c1	.	.	i	5	.	4
O=C(O)c1cc(Cl)c(Cl)cc1C(=O)Nc1cccc2cccnc12	4	-3	i	-15	9.1*	-9
